This note sets out measurements from ChEMBL document CHEMBL1154425, “Histatin-derived monomeric and dimeric synthetic peptides show strong bactericidal activity towards multidrug-resistant Staphylococcus aureus in vivo” (Antimicrob Agents Chemother, 2007).

A short description of series [1]: Biodistribution in Swiss mouse urinary bladder at 2 to 5 MBq, iv administered as [99m]technetium-radiolabeled peptide by scintigraphic imaging. The format is ADME, organism-based. Conditions: in vivo. The method, boiled down:
(§1)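 Mice carry a thigh-muscle infection from 0.1 ml saline containing 0.5 to 2.0 × 10^7 CFU S. aureus. Peptides labelled with 99mTc (2 to 5 MBq) are injected intravenously and tracked by scintigraphic imaging. Radioactivity in bladder, kidneys, spleen, liver and infected muscle is given as % of injected dose, mean ± SD.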

The test system of series [2] is Kidney. As to the kind of experiment: Biodistribution in Swiss mouse kidney at 2 to 5 MBq, iv administered as [99m]technetium-radiolabeled peptide by scintigraphic imaging. The format is ADME, organism-based. Conditions: in vivo. In outline:
as §1

A short description of series [3]: Biodistribution in Staphylococcus aureus infected Swiss mouse thigh muscle at 2 to 5 MBq, iv administered as [99m]technetium-radiolabeled peptide by scintigraphic imaging. As to conditions: in vivo. The format is ADME, organism-based, Muscle tissue. The method, boiled down: as §1
The test system of series [4] is Liver. The series is described as follows: Biodistribution in Swiss mouse liver at 2 to 5 MBq, iv administered as [99m]technetium-radiolabeled peptide by scintigraphic imaging. The format is ADME, organism-based. As to conditions: in vivo. The method, boiled down:
as §1

Series [5] deals with Staphylococcus aureus. The series is described as follows: Bactericidal activity against Staphylococcus aureus ATCC 25923 after 2 hrs. The format is functional. Conditions: ATCC 25923, 2 h. In outline:
(§2)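 1 × 10^6/ml bacteria in phosphate buffer with 1% (wt/vol) tryptic soybean broth exposed to various peptide amounts, 2 h at 37°C. Viable counts on DST plates. LC50 = concentration (μM) cutting viable bacteria by 50% versus no-peptide incubations. Means from at least three independent experiments.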

For series [6], the system named is Spleen. The series is described as follows: Biodistribution in Swiss mouse spleen at 2 to 5 MBq, iv administered as [99m]technetium-radiolabeled peptide by scintigraphic imaging. As to conditions: in vivo. The format is ADME, organism-based. The method, boiled down: as §1
For series [7], the system named is Staphylococcus aureus. The series is described as follows: Bactericidal activity against multidrug-resistant Staphylococcus aureus 2141 isolate after 2 hrs. The format is functional. In outline:
as §2

Series [8] relates to Staphylococcus aureus. As to the kind of experiment: Bactericidal activity against multidrug-resistant Staphylococcus aureus 2141 isolate infected iv dosed Swiss mouse assessed per gram of infected soft tissue after 24 hrs. The format is functional. In outline:
(§3)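 Mice infected with 0.1 ml saline containing 0.5 to 2.0 × 10^7 CFU. After 18 h, various peptide amounts given intravenously. Mice kept another 24 h, then sacrificed and viable bacteria counted. LC50 = μmol/g infected tissue cutting viable counts by 50% versus untreated mice. Means from at least three animals per peptide concentration.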

Series [9] has as its system Staphylococcus aureus. As to the kind of experiment: Bactericidal activity against Staphylococcus aureus ATCC 25923 infected iv dosed Swiss mouse assessed per gram of infected soft tissue after 24 hrs. The format is functional. The method, boiled down:
as §3

In series [10] the test system is Mus musculus. The series is described as follows: Metabolic stability in Swiss mouse at 2 to 5 MBq, iv administered as [99m]technetium-radiolabeled peptide by scintigraphic imaging. The format is ADME, organism-based. Conditions: in vivo. In outline:
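After intravenous injection of 99mTc-labelled peptide (2 to 5 MBq) into thigh-infected mice, scintigraphic imaging follows clearance from the circulation. The value is the biological half-life in minutes, mean ± SD.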

Series [11] in a line: Ratio of drug level in infected thigh muscle to contralateral noninfected thigh muscle in Staphylococcus aureus […] infected Swiss mouse administered as [99m]technetium-radiolabeled peptide. The format is ADME, tissue-based. As to conditions: in vivo. The method, boiled down: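 Thighs are infected with 0.5 to 2.0 × 10^7 CFU S. aureus in 0.1 ml saline, and 99mTc-labelled peptide is given intravenously. Scintigraphic imaging compares radioactivity in the infected thigh muscle (target) with the contralateral noninfected thigh muscle (nontarget). The T/NT ratio is determined at several intervals after injection.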

Series [12] is described as follows: Ratio of drug level in infected thigh muscle to contralateral noninfected thigh muscle in multidrug-resistant Staphylococcus aureus 2141 infected Swiss mouse administered as [99m]technetium-radiolabeled peptide. As to conditions: in vivo. The format is ADME, tissue-based. In outline:
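99mTc-labelled peptides (2 to 5 MBq) injected intravenously into infected mice. Scintigraphic imaging at intervals. Ratio = accumulation in infected thigh muscle (target) over contralateral noninfected thigh muscle (nontarget).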

Positions of bridges follow the written chain, without caps; N, C: chain ends. Residues, ends and D or L forms follow the SMILES beside them. Chains are numbered I, II in the order given.

Regarding `N=C(N)NCCC[C@H](NC(=O)[C@H](Cc1cnc[nH]1)NC(=O)[C@H](CO)NC(=O)[C@H](Cc1cnc[nH]1)NC(=O)[C@H](Cc1cnc[nH]1)NC(=O)[C@H](CCCCN)NC(=O)[C@H](CCC(=O)O)NC(=O)[C@H](Cc1cnc[nH]1)NC(=O)[C@H](Cc1ccccc1)NC(=O)[C@H](CCCCN)NC(=O)[C@H](CCCNC(=N)N)NC(=O)[C@@H](N)CCCCN)C(=O)NCC(=O)N[C@@H](Cc1ccc(O)cc1)C(=O)O` (H-KRKFHEKHHSHRGY-OH), the Drug uptake in [1] turned out to be 30.7 %ID; in series [2], 21 %ID; in series [3], 0.4 %ID; in series [4], 9.4 %ID; in series [6] it was 2.1 %ID. For the same compound, the LC50 in series [5] is 35 µM; in series [7], 112 µM; in series [8] it was 1 µmol/g; in series [9], 2 µmol/g. Besides, the t1/2 in series [10] worked out at 17.7 min. Moreover, the values for the Ratio in [11] and in [12] were 3.5 and 1.8, respectively.

As to `N=C(N)NCCC[C@H](NC(=O)[C@H](Cc1cnc[nH]1)NC(=O)[C@H](CO)NC(=O)[C@H](Cc1cnc[nH]1)NC(=O)[C@H](Cc1cnc[nH]1)NC(=O)[C@H](CCCCN)NC(=O)[C@H](CCC(=O)O)NC(=O)[C@H](Cc1cnc[nH]1)NC(=O)[C@H](Cc1ccccc1)NC(=O)[C@H](CCCCN)NC(=O)[C@H](CCCNC(=N)N)NC(=O)[C@@H](N)CCCCN)C(=O)NCC(=O)N[C@@H](Cc1ccc(O)cc1)C(=O)NCCCC[C@H](NC(=O)[C@H](Cc1ccc(O)cc1)NC(=O)CNC(=O)[C@H](CCCNC(=N)N)NC(=O)[C@H](Cc1cnc[nH]1)NC(=O)[C@H](CO)NC(=O)[C@H](Cc1cnc[nH]1)NC(=O)[C@H](Cc1cnc[nH]1)NC(=O)[C@H](CCCCN)NC(=O)[C@H](CCC(=O)O)NC(=O)[C@H](Cc1cnc[nH]1)NC(=O)[C@H](Cc1ccccc1)NC(=O)[C@H](CCCCN)NC(=O)[C@H](CCCNC(=N)N)NC(=O)[C@@H](N)CCCCN)C(N)=O` (I: H-KRKFHEKHHSHRGYK-NH2 / II: H-KRKFHEKHHSHRGY; amide I:15-II:C), the Drug uptake in series [1] worked out at 26.8 %ID; in series [2], 10.5 %ID; in series [3], 0.5 %ID; in series [4], 9 %ID; in series [6] it was 3.2 %ID. For the same compound, the LC50 in series [5] was 8.4 µM; in [7] it was 8.2 µM; in series [8] it was 2 µmol/g; in series [9] it was 1.5 µmol/g. In series [10], this compound gave a t1/2 of 8.6 min. The Ratio was 4.4 in series [11] and 1.8 in [12].

In the case of `C[C@H](NC(=O)[C@H](Cc1cnc[nH]1)NC(=O)[C@H](CO)NC(=O)[C@@H](N)CC(=O)O)C(=O)N[C@@H](CCCCN)C(=O)N[C@@H](CCCNC(=N)N)C(=O)N[C@@H](Cc1cnc[nH]1)C(=O)N[C@@H](Cc1cnc[nH]1)C(=O)NCC(=O)N[C@@H](Cc1ccc(O)cc1)C(=O)N[C@@H](CCCCN)C(=O)N[C@@H](CCCNC(=N)N)C(=O)N[C@@H](CCCCN)C(=O)N[C@@H](Cc1ccccc1)C(=O)N[C@@H](Cc1cnc[nH]1)C(=O)N[C@@H](CCC(=O)O)C(=O)N[C@@H](CCCCN)C(=O)N[C@@H](Cc1cnc[nH]1)C(=O)N[C@@H](Cc1cnc[nH]1)C(=O)N[C@@H](CO)C(=O)N[C@@H](Cc1cnc[nH]1)C(=O)N[C@@H](CCCNC(=N)N)C(=O)NCC(=O)N[C@@H](Cc1ccc(O)cc1)C(=O)O` [HISTATIN 5], the Drug uptake in series [1] is 25.9 %ID; in series [2], 23.8 %ID; in series [3], 0.5 %ID; in series [4], 8.7 %ID; in [6], 1.4 %ID. In addition, the LC50 is 8.3 µM in [5], 2.8 µM in [7], 3.5 µmol/g in series [8] and 1 µmol/g in [9]. Moreover, the t1/2 in series [10] is recorded as 9.7 min. Besides, the Ratio in series [12] came out at 1.8.
